# Reference: ChEMBL document CHEMBL4043263, “Identification of selective 8-(piperidin-4-yloxy)quinoline sulfone and sulfonamide histamine H1 receptor antagonists for use in allergic rhinitis” (Bioorg Med Chem Lett, 2017)
# What was measured:
# [1] = Dissociation constant, pKa of the compound; format: physicochemical
# [2] = Drug level in CD Sprague-Dawley rat brain at 1 mg/kg, iv administered via bolus dose measured after 5 mins by LC-MS/MS analysis; format: ADME, organism-based; details: read-out: Drug uptake
# How it was run: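 Rats given a 1 mg/kg intravenous bolus; brain and blood sampled 5 min later. Reported as mean brain concentration (ng/g tissue) and brain:blood ratio.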
# [3] = Ratio of drug level in brain to blood in CD Sprague-Dawley rat at 1 mg/kg, iv administered via bolus dose after 5 mins by LC-MS/MS analysis; format: ADME, organism-based; details: brain and blood
# How it was run: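 Rats received a single intravenous bolus at 1 mg/kg. Brain and blood samples were taken 5 min after dosing. Brain concentration was expressed as ng/g tissue, and the brain:blood concentration ratio was calculated.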
# [4] = Blood clearance in CD Sprague-Dawley rat at 1 mg/kg, iv or 3 mg/kg, po by LC-MS/MS analysis; format: ADME, organism-based
# How it was run: (§1)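 CD rats dosed intravenously at 1 mg/kg (n=4) or orally at 3 mg/kg (n=3) as a solution in H2O–PEG200–DMSO (50:45:5). Blood clearance reported as mean and as % of liver blood flow; half-life taken from intravenous data.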
# [5] = Volume of distribution at steady state in CD Sprague-Dawley rat at 1 mg/kg, iv or 3 mg/kg, po by LC-MS/MS analysis; format: ADME, organism-based; details: in vivo, read-out: Vdss
# How it was run: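 CD rats (n=4) received a 1 mg/kg intravenous dose of the dihydrochloride salt as a solution in H2O–PEG200–DMSO (50:45:5). Steady-state volume of distribution was taken from the intravenous blood profile and reported as the mean.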
# [6] = Elimination half life in CD Sprague-Dawley rat at 1 mg/kg, iv by LC-MS/MS analysis; format: ADME, organism-based; details: in vivo, read-out: beta t1/2 (converted); how it was run: as §1
# [7] = Oral bioavailability in CD Sprague-Dawley rat at 10 mg/kg by LC-MS/MS analysis; format: ADME, organism-based; details: in vivo
# How it was run: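 Three rats dosed orally at 10 mg/kg in 0.5% hydroxypropylmethyl cellulose. Bioavailability is a lower-bound estimate because the terminal phase was poorly defined.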
# [8] = Bioavailability in CD Sprague-Dawley rat at 2 mg/kg, sc by LC-MS/MS analysis; format: ADME, organism-based; details: in vivo
# How it was run: (§2)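 Single rat dosed subcutaneously at 2 mg/kg in DMSO–PEG 200–water (5:45:50). Bioavailability estimated against intravenous data.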
# [9] = system: Rattus norvegicus; experiment: Blood clearance in CD Sprague-Dawley rat at 1 mg/kg, iv or 3 mg/kg, po by LC-MS/MS analysis relative to liver blood flow; format: ADME, organism-based; details: in vivo; how it was run: as §1
# [10] = Blood clearance in Beagle dog at 0.5 mg/kg, iv administered via bolus dose or 1 mg/kg, po administered via gavage by LC-MS/MS analysis; format: ADME, organism-based, Canis lupus familiaris
# [11] = system: Canis familiaris; experiment: Blood clearance in Beagle dog at 0.5 mg/kg, iv administered via bolus dose or 1 mg/kg, po administered via gavage by LC-MS/MS analysis relative to liver blood flow; format: ADME, organism-based, Canis lupus familiaris; details: in vivo
# [12] = Volume of distribution at steady state in Beagle dog at 0.5 mg/kg, iv administered via bolus dose or 1 mg/kg, po administered via gavage by LC-MS/MS analysis; format: ADME, organism-based, Canis lupus familiaris; details: in vivo, read-out: Vdss
# [13] = Elimination half life in Beagle dog at 0.5 mg/kg, iv administered via bolus dose or 1 mg/kg, po administered via gavage by LC-MS/MS analysis; format: ADME, organism-based, Canis lupus familiaris; details: in vivo, read-out: beta t1/2 (converted)
# [14] = Oral bioavailability in Beagle dog at 1 to 2 mg/kg administered via gavage by LC-MS/MS analysis; format: ADME, organism-based, Canis lupus familiaris; details: in vivo
# How it was run: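 Beagle dogs given oral doses of 1 mg/kg (n=2) or 2 mg/kg (n=2) in H2O–PEG200–DMSO (50:45:5). Bioavailability is the mean of the four animals, referenced to a 1 mg/kg intravenous dose.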
# [15] = Drug excretion in Beagle dog urine at 1 mg/kg, po administered via gavage by LC-MS/MS analysis; format: ADME, organism-based, Canis lupus familiaris; details: read-out: Drug excretion
# How it was run: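 Parent compound measured in urine of dogs after intravenous (1 mg/kg) or oral dosing; expressed as % of dose.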
# [16] = system: Liver; experiment: Drug metabolism in rat liver microsomes; format: ADME, microsome
# How it was run: (§3)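 Intrinsic clearance measured in vitro with liver microsomes from mouse, rat, dog and human; expressed as mL/min/g tissue.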
# [17] = system: Liver; experiment: Drug metabolism in human liver microsomes; format: ADME, microsome; how it was run: as §3
# [18] = system: Liver; experiment: Drug metabolism in dog liver microsomes; format: ADME, Canis lupus familiaris, microsome; how it was run: as §3
# [19] = system: Liver; experiment: Drug metabolism in mouse liver microsomes; format: ADME, microsome; how it was run: as §3
# [20] = Drug absorption in CD Sprague-Dawley rat hepatic portal vein at 3 mg/kg, po; format: ADME, organism-based; details: read-out: Drug absorption
# How it was run: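 Rats given 3 mg/kg orally; the fraction of dose absorbed into the hepatic portal vein was calculated.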
# [21] = Drug metabolism in human hepatocytes assessed as M11 formation by mass spectrometric analysis; format: ADME, cell-based, Hepatocyte
# [22] = Drug metabolism in human hepatocytes assessed as M15 formation by mass spectrometric analysis; format: ADME, cell-based, Hepatocyte
# [23] = Drug metabolism in human hepatocytes assessed as M19 formation by mass spectrometric analysis; format: ADME, cell-based, Hepatocyte
# [24] = Drug metabolism in human hepatocytes assessed as M24 formation by mass spectrometric analysis; format: ADME, cell-based, Hepatocyte
# [25] = Drug metabolism in human hepatocytes assessed as M26 formation by mass spectrometric analysis; format: ADME, cell-based, Hepatocyte
# [26] = Bioavailability in sc dosed CD Sprague-Dawley rat by LC-MS/MS analysis; format: ADME, organism-based; details: in vivo; how it was run: as §2
# [27] = Permeability in MDCK cells; format: ADME, cell-based, Canis lupus familiaris; details: dog, read-out: permeability
# How it was run: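 Permeability measured across MDCK cell monolayers, reported in nm/s; n=3.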
# [28] = Drug level in CD Sprague-Dawley rat brain at 300 mg/kg, po measured after 30 mins by LC-MS/MS analysis; format: ADME, organism-based; details: read-out: Drug uptake
# How it was run: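 Rats given a single 300 mg/kg oral dose; brain and blood sampled 30 min later. Reported as brain concentration (ng/g) and brain:blood ratio.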
# [29] = Drug uptake in arterial blood of ovalbumin-sensitized guinea pig model of histamine-induced allergic rhinitis at 1 mg/ml administered intranasally pretreated for 4 hrs followed by histamine challenge after 30 mins post atropine monohydrate hemisulfate addition; format: ADME, tissue-based, Cavia porcellus; details: in vivo, inhaled_or_intranasal, 0.5 h
# How it was run: (§4)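 Arterial blood taken from guinea pigs immediately after nasal congestion was assessed, 4 or 25 h after an intranasal dose of 1 mg/mL solution (25 µL/nostril).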
# [30] = Drug uptake in arterial blood of ovalbumin-sensitized guinea pig model of histamine-induced allergic rhinitis at 1 mg/ml administered intranasally pretreated for 24 hrs followed by histamine challenge after 30 mins post atropine monohydrate hemisulfate addition; format: ADME, tissue-based, Cavia porcellus; details: in vivo, inhaled_or_intranasal, 0.5 h; how it was run: as §4
# [31] = Drug level in blood of ovalbumin-sensitized guinea pig model of histamine-induced allergic rhinitis; format: ADME, tissue-based, Cavia porcellus; details: read-out: Drug uptake; how it was run: as §4
# [32] = in vivo; details: CD Sprague-Dawley, rat, brain and blood, po, 300 mg/kg
# [33] = AUC (0 to last) in CD Sprague-Dawley rat at 3 mg/kg, po by LC-MS/MS analysis
# [34] = Drug excretion in Beagle dog urine at 1 mg/kg, iv administered via bolus dose by LC-MS/MS analysis
smiles,measurement,setting,value
CCCCc1cc(OC2CCN(CCCNS(=O)(=O)CC)CC2)c2ncccc2c1,pKa,[1],8.5
CCCCc1cc(OC2CCN(CCCS(=O)(=O)C(C)(C)C)CC2)c2ncccc2c1,pKa,[1],8
same,concentration at 5 min,[2],133 ng/g
same,Kp at 5 min,[3],0.77
CCCCc1cc(OC2CCN(CCS(=O)(=O)CC)CC2)c2ncccc2c1,pKa,[1],6.5
CCCCc1cc(OC2CCN(CCCCNS(=O)(=O)CC)CC2)c2ncccc2c1.Cl.Cl,concentration at 5 min,[2],26 ng/g
same,Kp at 5 min,[3],0.1
same,clearance,[4],38 mL/min/kg
same,Vd,[5],4.2 L/kg
same,half-life,[6],1.8 h
same,bioavailability,[7],4 to 9%
same,bioavailability,[8],45%
same,CL,[9],45%
same,clearance,[10],20 mL/min/kg
same,CL,[11],65%
same,Vd,[12],4.5 L/kg
same,half-life,[13],3.8 h
same,bioavailability,[14],5%
same,dose excreted,[15],< 0.1%
same,Drug metabolism,[16],2.9 mL/min/g
same,Drug metabolism,[17],1.4 mL/min/g
same,Drug metabolism,[18],3.6 mL/min/g
same,Drug metabolism,[19],3.7 mL/min/g
same,Fa,[20],13 to 16%
same,Drug metabolism,[21],Metabolite_Detected
same,Drug metabolism,[22],Metabolite_Detected
same,Drug metabolism,[23],Metabolite_Detected
same,Drug metabolism,[24],Metabolite_Detected
same,Drug metabolism,[25],Metabolite_Detected
same,bioavailability,[26],45%
same,Papp,[27],5.2 ×10⁻⁶ cm/s
same,concentration at 0.5 h,[28],14500 ng/g
same,Drug uptake,[29],Active
same,Drug uptake,[30],Active
same,concentration,[31],7 nM
same,Kp at 0.5 h,[32],11
same,AUC(0-t),[33],62 ng·h/mL
same,dose excreted,[34],< 1%
CCCCc1cc(OC2CCN(CCCS(=O)(=O)CC)CC2)c2ncccc2c1.Cl.Cl,pKa,[1],7.9
same,concentration at 5 min,[2],62 ng/g
same,Kp at 5 min,[3],0.09
same,AUC(0-t),[33],568 ng·h/mL
